Data from ChEMBL document CHEMBL2375304, “Synthesis and anticancer activity of novel 2-pyridyl hexahyrocyclooctathieno[2,3-d]pyrimidine derivatives” (2013).

Legend:
Type in all cases: functional
LOX IMVI = test: Growth inhibition of human LOXIMVI cells at 10^-5 M after 48 hrs by Sulforhodamine B assay relative to control; details: read-out: GI
Method in brief: (§1)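 Single-dose screen at 10⁻⁵ M. Cells are preincubated 24 h at 37 °C in 5% CO2, then exposed to the compound, diluted from a DMSO stock into medium with gentamicin, for 48 h. Adherent cells are fixed with cold TCA (final 10%) and suspension cells with TCA (final 16%). Cells are stained with 0.4% SRB in 1% acetic acid and bound dye is read at 515 nm. Percent growth inhibition is taken against control wells and time-zero plates.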

U-251 = test: Growth inhibition of human U251 cells at 10^-5 M after 48 hrs by Sulforhodamine B assay relative to control; details: U-251, 48 h, read-out: GI
Method in brief: (§2)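 Single-dose stage: compound tested at 10⁻⁵ M in the 49-cell-line panel. Cells grew 24 h at 37 °C, 5% CO₂ before drug addition. Drug stock was in DMSO at 400-fold, diluted in medium with gentamicin. After 48 h exposure, adherent cells were fixed with cold TCA (10% final) and stained with 0.4% SRB in 1% acetic acid. Dye was solubilized in 10 mM Tris, read at 515 nm. Growth percentage was taken relative to untreated control and time-zero plates.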

SF-268 = test: Growth inhibition of human SF268 cells at 10^-5 M after 48 hrs by Sulforhodamine B assay relative to control; details: SF-268, 48 h, read-out: GI
Method in brief: (§3)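 Single-dose primary screen at 10⁻⁵ M across 49 lines. Cells were plated 24 h beforehand, with a TCA-fixed time-zero plate, then exposed 48 h at 37 °C, 5% CO2. Cells were fixed with cold TCA, stained with SRB and read at 515 nm. Percent growth was calculated against time-zero and untreated-control absorbances.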

NCI-H322M [1] = test: Growth inhibition of human NCI-H322M cells at 10^-5 M after 48 hrs by Sulforhodamine B assay relative to control; details: read-out: GI; method in brief: as §3
HOP-62 = test: Growth inhibition of human HOP62 cells at 10^-5 M after 48 hrs by Sulforhodamine B assay relative to control; details: HOP-62, 48 h, read-out: GI; method in brief: as §1
CCRF-CEM = test: Growth inhibition of human CCRF-CEM cells at 10^-5 M after 48 hrs by Sulforhodamine B assay relative to control; details: read-out: GI; method in brief: as §1
Hs-578T [2] = test: Growth inhibition of human Hs578T cells at 10^-5 M after 48 hrs by Sulforhodamine B assay relative to control; details: read-out: GI; method in brief: as §1
MDA-MB-231 [3] = test: Growth inhibition of human MDA-MB-231 cells at 10^-5 M after 48 hrs by Sulforhodamine B assay relative to control; details: MDA-MB-231, 48 h, read-out: GI; method in brief: as §1
PC-3 = test: Growth inhibition of human PC3 cells at 10^-5 M after 48 hrs by Sulforhodamine B assay relative to control; details: PC-3, 48 h, read-out: GI; method in brief: as §3
ACHN = test: Growth inhibition of human ACHN cells at 10^-5 M after 48 hrs by Sulforhodamine B assay relative to control; details: read-out: GI; method in brief: as §1
A498 = test: Growth inhibition of human A498 cells at 10^-5 M after 48 hrs by Sulforhodamine B assay relative to control; details: A498, 48 h, read-out: GI; method in brief: as §1
[4] = Growth inhibition of human NCI-ADR-RES cells at 10^-5 M after 48 hrs by Sulforhodamine B assay relative to control; details: read-out: GI; method in brief: as §3
OVCAR-8 [5] = test: Growth inhibition of human OVCAR8 cells at 10^-5 M after 48 hrs by Sulforhodamine B assay relative to control; details: OVCAR-8, 48 h, read-out: GI; method in brief: as §3
UACC-62 = test: Growth inhibition of human UACC62 cells at 10^-5 M after 48 hrs by Sulforhodamine B assay relative to control; details: UACC-62, 48 h, read-out: GI; method in brief: as §2
Hs-578T [6] = test: Growth inhibition of human Hs578T cells after 48 hrs by Sulforhodamine B assay
Method in brief: (§4)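 Five-concentration SRB assay using 10-fold or ½-log serial dilutions from a DMSO stock. Exposure is 48 h at 37 °C in 5% CO2 after 24 h preincubation. TCA fixation is followed by SRB staining and a reading at 515 nm. Percentage growth is computed from time-zero, control and treated absorbances. GI50 is the concentration where [(Ti−Tz)/(C−Tz)]×100 = 50, read from the plot against log concentration.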

MDA-MB-231 [7] = test: Growth inhibition of human MDA-MB-231 cells after 48 hrs by Sulforhodamine B assay; details: MDA-MB-231, 48 h; method in brief: as §4
UO-31 = test: Growth inhibition of human UO31 cells after 48 hrs by Sulforhodamine B assay; details: UO-31, 48 h
Method in brief: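 Five-concentration stage in the […]-cell-line panel, using 10-fold or ½-log serial dilutions made from a DMSO stock (400-fold). Cells were preincubated 24 h at 37 °C, then drug-exposed 48 h. A time-zero plate was fixed with TCA at dosing, adherent cells were fixed with cold TCA (10% final), and protein was stained with SRB, absorbance 515 nm. GI50 was where [(Ti−Tz)/(C−Tz)]×100 = 50, from the percent growth vs log concentration plot, expressed as log10 GI50.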

SN12C = test: Growth inhibition of human SN12C cells after 48 hrs by Sulforhodamine B assay
Method in brief: (§5)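 Cells were preincubated 24 h at 37 °C, 5% CO2, and a time-zero plate was TCA-fixed. Five concentrations were made by serial dilution from a DMSO stock (400-fold the top concentration) and incubated 48 h. Adherent cells were fixed with 10% final TCA and suspension cells with 16%. Plates were stained with 0.4% SRB and read at 515 nm. GI50 is the concentration giving 50% reduction in net protein increase versus control.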

OVCAR-8 [8] = test: Growth inhibition of human OVCAR8 cells after 48 hrs by Sulforhodamine B assay; details: OVCAR-8, 48 h; method in brief: as §5
OVCAR-5 = test: Growth inhibition of human OVCAR5 cells after 48 hrs by Sulforhodamine B assay; details: OVCAR-5, 48 h; method in brief: as §5
SK-MEL-5 = test: Growth inhibition of human SK-MEL-5 cells after 48 hrs by Sulforhodamine B assay; details: SK-MEL-5, 48 h; method in brief: as §5
SK-MEL-28 = test: Growth inhibition of human SK-MEL-28 cells after 48 hrs by Sulforhodamine B assay; details: SK-MEL-28, 48 h; method in brief: as §5
SK-MEL-2 = test: Growth inhibition of human SK-MEL-2 cells after 48 hrs by Sulforhodamine B assay; details: SK-MEL-2, 48 h; method in brief: as §5
SF-539 = test: Growth inhibition of human SF539 cells after 48 hrs by Sulforhodamine B assay; details: SF-539, 48 h; method in brief: as §5
NCI-H460 = test: Growth inhibition of human NCI-H460 cells after 48 hrs by Sulforhodamine B assay; details: NCI-H460, 48 h; method in brief: as §5
NCI-H522 = test: Growth inhibition of human NCI-H522 cells after 48 hrs by Sulforhodamine B assay; details: NCI-H522, 48 h; method in brief: as §5
NCI-H322M [9] = test: Growth inhibition of human NCI-H322M cells after 48 hrs by Sulforhodamine B assay; method in brief: as §5
NCI-H226 = test: Growth inhibition of human NCI-H226 cells after 48 hrs by Sulforhodamine B assay; details: NCI-H226, 48 h; method in brief: as §5

Row | Compound | inhibition of growth at 10 µM (LOX IMVI) | inhibition of growth at 10 µM (U-251) | inhibition of growth at 10 µM (SF-268) | inhibition of growth at 10 µM (NCI-H322M [1]) | inhibition of growth at 10 µM (HOP-62) | inhibition of growth at 10 µM (CCRF-CEM) | GI50 (Hs-578T [6]) | GI50 (MDA-MB-231 [7]) | GI50 (UO-31) | GI50 (SN12C) | GI50 (OVCAR-8 [8]) | GI50 (OVCAR-5) | GI50 (SK-MEL-5) | GI50 (SK-MEL-28) | GI50 (SK-MEL-2) | GI50 (SF-539) | GI50 (NCI-H460) | GI50 (NCI-H522) | GI50 (NCI-H322M [9]) | GI50 (NCI-H226) | also measured
1 | NNc1nc(-c2ccncc2)nc2sc3c(c12)CCCCCC3 | 5.88% | 6.15% | -17.8% | 3.42% | 4.03% | 25.9% | – | – | – | – | – | – | – | – | – | – | – | – | – | – | inhibition of growth at 10 µM (Hs-578T [2]): -13.7%; inhibition of growth at 10 µM (MDA-MB-231 [3]): 1.46%; inhibition of growth at 10 µM (PC-3): 7.42%; inhibition of growth at 10 µM (ACHN): 8.69%; inhibition of growth at 10 µM (A498): 18.6%; inhibition of growth at 10 µM [4]: 2.44%; inhibition of growth at 10 µM (OVCAR-8 [5]): 2.51%; inhibition of growth at 10 µM (UACC-62): 10.8%
2 | c1ccc(-c2nc(N3CCOCC3)c3c4c(sc3n2)CCCCCC4)nc1 | – | – | – | – | – | – | 3.39 µM | 7.41 µM | 1.17 µM | 5.01 µM | 5.13 µM | 10.2 µM | 2 µM | 11 µM | 7.94 µM | 12.9 µM | 5.89 µM | 5.89 µM | 5.5 µM | 5.01 µM | –
3 | NNc1nc(-c2ccccn2)nc2sc3c(c12)CCCCCC3 | – | – | – | – | – | – | 11 µM | 12.6 µM | 1.02 µM | 6.31 µM | 4.37 µM | 8.71 µM | 3.16 µM | 14.8 µM | 14.5 µM | 11 µM | 4.17 µM | 12 µM | 5.37 µM | 10.2 µM | –
4 | O=c1[nH]c(-c2ccncc2)nc2sc3c(c12)CCCCCC3 | – | – | – | – | – | – | > 100 µM | > 100 µM | > 100 µM | > 100 µM | > 100 µM | > 100 µM | > 100 µM | > 100 µM | > 100 µM | > 100 µM | > 100 µM | > 100 µM | > 100 µM | > 100 µM | –
5 | Clc1nc(-c2ccccn2)nc2sc3c(c12)CCCCCC3 | 32.2% | 2.82% | 5.35% | 15.5% | 13.4% | 27.6% | – | – | – | – | – | – | – | – | – | – | – | – | – | – | inhibition of growth at 10 µM (Hs-578T [2]): 8.7%; inhibition of growth at 10 µM (MDA-MB-231 [3]): -16.9%; inhibition of growth at 10 µM (PC-3): 7.81%; inhibition of growth at 10 µM (ACHN): 120%; inhibition of growth at 10 µM (A498): -18.4%; inhibition of growth at 10 µM [4]: 10.7%; inhibition of growth at 10 µM (OVCAR-8 [5]): 12.9%; inhibition of growth at 10 µM (UACC-62): 4.04%
6 | O=c1[nH]c(-c2ccccn2)nc2sc3c(c12)CCCCCC3 | – | – | – | – | – | – | 6.46 µM | 8.71 µM | 5.89 µM | 6.31 µM | 4.37 µM | 91.2 µM | 2.95 µM | 6.03 µM | > 100 µM | 7.76 µM | 1.91 µM | > 100 µM | 85.1 µM | > 100 µM | –
